One test has as its system HL-60. The test can be described thus: Antiproliferative activity against human HL60 cells by MTT assay. Format: functional. Conditions: read-out: ID50 (the source's name). The essentials:
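HL-60 promyelocytic leukemia cells in suspension in RPMI 1640 with 10% FBS, 2 mM glutamine, 1 mM pyruvate, glucose, antibiotics, 37 °C, 5% CO₂. Plated 10⁴ cells/well 24 h before dosing. Exposed 72 h to 0.1–100 µg/ml, ethanol vehicle. MTT (5 mg/ml stock) added for the last 3–4 h. SDS/DMF lysis for 24 h, OD 570 nm. ID₅₀ mean ± SD. Triplicates, 3–5 experiments.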
(In general: Tetrazolium dyes change colour on reduction, which living cells bring about.)

The next test relates to A549. Kind of test: Antiproliferative activity against human A549 cells by […]. The settings on record: read-out: ID50 (the source's name). Type of test: functional. The essentials: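 A549 human lung adenocarcinoma cells grown at 37 °C, 5% CO₂ in RPMI 1640+Opti-MEM (1:1) with 5% FBS, 2 mM glutamine, penicillin/streptomycin. Plated 10⁴ cells/well 24 h before dosing. Exposed 72 h to 0.1–100 µg/ml, ethanol vehicle. Cold 50% TCA fixation at 4 °C for 1 h, 0.4% SRB stain, OD 540 nm. ID₅₀ per experiment, mean ± SD. Triplicates, 3–5 experiments.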

The values below come from ChEMBL document CHEMBL1764949, “Microbial transformation of (+)-nootkatone and the antiproliferative activity of its metabolites” (2011).

Each structure is given as a SMILES string. Converted amounts (≈) assume the structure as drawn.

Turning to `C[C@@H]1CC(=O)C=C2CC[C@@H]([C@@]3(C)CO3)C[C@]21C`, the IC50 with HL-60 came out at 27.6 µg/mL (≈ 118 µM); with A549, 167 µg/mL (≈ 713 µM).

Regarding `C=C(C)[C@@H]1C[C@@H](O)C2=CC(=O)C[C@@H](C)[C@]2(C)C1`, the IC50 with HL-60 was 25.7 µg/mL (≈ 110 µM); with A549, 62.7 µg/mL (≈ 268 µM).

Take `C=C(CO)[C@@H]1CCC2=CC(=O)C[C@@H](C)[C@]2(C)C1`: the IC50 in the test on HL-60 came to 4.4 µg/mL (≈ 18.8 µM); in the test on A549 it was 36 µg/mL (≈ 154 µM).

As to `C[C@@H]1CC(=O)C=C2[C@H](O)C[C@H]([C@@]3(C)CO3)C[C@]21C`, the IC50 was determined as 345 µg/mL (≈ 1380 µM) with HL-60 and 289 µg/mL (≈ 1150 µM) in the test with A549.

As for `C[C@@H]1CC(=O)C=C2CC[C@@H](C(C)(O)CO)C[C@]21C` (some centres undefined), the figures for the IC50 in the test with HL-60 and in the test with A549 were 284 µg/mL (≈ 1130 µM) and 325 µg/mL (≈ 1290 µM), respectively.

Take `C[C@@H]1CC(=O)C=C2CC[C@](O)(C(C)(O)CO)C[C@]21C` (some centres undefined): the figures for the IC50 in the test on HL-60 and in the test with A549 were 25.8 µg/mL (≈ 96.1 µM) and 290 µg/mL (≈ 1080 µM), respectively.

Take `C=C(C)[C@@H]1CCC2=CC(=O)C[C@@H](C)[C@]2(C)C1` [NOOTKATONE]: the IC50 in the test on HL-60 is 4.27 µg/mL (≈ 19.6 µM); with A549, 58.4 µg/mL (≈ 267 µM).
